# From ChEMBL document CHEMBL1156262, “Substituted benzothiophene or benzofuran derivatives as a novel class of bone morphogenetic protein-2 up-regulators: synthesis, structure-activity relationships, and preventive bone loss efficacies in senescence accelerated mice (SAMP6) and ovariectomized rats” (J Med Chem, 2010)
# Activity calls are given as the source filed them. No cut-off for these calls is given here.
# Tests used:
# [1] = Induction of BMP2 expression in mouse calcarial MC3T3-E1 cells stably transfected with mouse BMP2 promotor-luciferase assessed as upregulation rate at 4 uM; assay type: functional, cell-based
# Method in brief: (§1)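 Reporter assay in murine calvarial MC3T3-E1 cells stably carrying the mouse BMP-2 promoter fused to firefly luciferase (pGL4BMP-2). Cells grown in DMEM with 10% heat-inactivated FBS at 37 °C and 5% CO2. Test compounds at 4.0 μM; lovastatin at 0.4 μM as positive control; 0.1% DMSO as negative control. Up-regulation rate = (RLU of test − RLU of negative control)/RLU of negative control × 100.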
# Mus musculus [2] = test: Induction of bone mineral density in SAMP6 mouse assessed as whole body BMD at 30 mg/kg/day, po measured after 2 months; assay type: functional, organism-based
# Method in brief: (§2)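 SAMP6 mice, 5 months old, n = 5 per group, given compound in 0.5% methylcellulose by gavage daily. Dual-energy X-ray absorptiometry under pentobarbital anaesthesia (50 mg/kg ip), animals prone, at 0, 4, 8 and 12 weeks of treatment. Regions of interest were whole body, spine and left hind leg.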
# Mus musculus [3] = test: Induction of bone formation in SAMP6 mouse right femora assessed as trabecular formation surface percentage at 10 mg/kg/day, po measured after 3 months by bone histomorphometry; assay type: functional, Trabecula
# Method in brief: (§3)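 SAMP6 mice, 5 months old, n = 5 per group (3 male, 2 female), randomized by initial BMD. Given compound in 0.5% methylcellulose by gavage daily for 3 months. Proximal third of the right femur fixed in 4% paraformaldehyde, cut as undecalcified sections, and scored by image analysis for histomorphometry.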
# Mus musculus [4] = test: Induction of bone mineral density in SAMP6 mouse assessed as spine BMD at 10 mg/kg/day, po measured after 3 months; assay type: functional; method in brief: as §2
# Mus musculus [5] = test: Induction of bone formation in SAMP6 mouse right femora assessed as trabecular resorption surface percentage at 10 mg/kg/day, po measured after 3 months by bone histomorphometry; assay type: functional, Trabecula; method in brief: as §3
# Mus musculus [6] = test: Induction of bone formation in SAMP6 mouse right femora assessed as trabecular bone volume percentage at 10 mg/kg/day, po measured after 3 months by bone histomorphometry; assay type: functional, Trabecula; method in brief: as §3
# Mus musculus [7] = test: Induction of bone mineral density in SAMP6 mouse assessed as left hind leg BMD at 10 mg/kg/day, po measured after 3 months; assay type: functional; method in brief: as §2
# Mus musculus [8] = test: Induction of bone formation in SAMP6 mouse right femora assessed as average osteoid width at 10 mg/kg/day, po measured after 3 months by bone histomorphometry; assay type: functional; method in brief: as §3
# [9] = Induction of BMP2 expression in mouse […] MC3T3-E1 cells stably transfected with mouse BMP2 promotor-luciferase assessed as upregulation rate at 0.4 uM; assay type: functional, cell-based; method in brief: as §1
# Mus musculus [10] = test: Induction of bone mineral density in SAMP6 mouse assessed as whole body BMD at 10 mg/kg/day, po measured after 3 months; assay type: functional; method in brief: as §2
# Mus musculus [11] = test: Induction of bone mineral density in SAMP6 mouse assessed as spine BMD at 10 mg/kg/day, po measured last 2 months; assay type: functional, organism-based; method in brief: as §2
# Mus musculus [12] = test: Induction of bone mineral density in SAMP6 mouse assessed as whole body BMD at 10 mg/kg/day, po measured after 1 month; assay type: functional, organism-based; conditions: 30 mg/kg, in the assay text read “30 mg/kg/day” for “10 mg/kg/day”; method in brief: as §2
# Mus musculus [13] = test: Toxicity in SAMP6 mouse assessed as increase in body weight at 30 mg/kg/day, po after 3 months; assay type: organism-based; parameters: route oral; conditions: in vivo
# Method in brief: (§4)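 SAMP6 mice, n = 5 per group, dosed orally at 30 mg/kg/day in 0.5% methylcellulose for 3 months. Heart, liver, spleen, lung and kidney harvested, weighed and examined histologically. Organ/body weight indexes, body weight, and 24 h water and food intake (g/g body weight) compared with vehicle controls.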
# Mus musculus [14] = test: Induction of BMP2 expression in SAMP6 mouse osteoblast at 30 mg/kg/day, po after 3 months by immunohistochemical analysis; assay type: functional, organism-based
# Method in brief: (§5)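 SAMP6 mice, 5 months old, male and female, n = 5 per group (3 male, 2 female). Dosed by gavage with compound suspended in 0.5% methylcellulose daily for 3 months; the vehicle group received methylcellulose only. Proximal third of the left femur fixed in 4% neutral paraformaldehyde for 24 h, decalcified in 10% EDTA at 4 °C for 4 weeks, then frozen-sectioned at 5 μm. Stained with rabbit polyclonal anti-BMP-2 and an alkaline phosphatase secondary. BMP-2-positive area was taken as a percentage of bone tissue area, averaged over five fields below the epiphyseal plate.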
# Mus musculus [15] = test: Toxicity in SAMP6 mouse assessed as change in 24 hrs food consumption at 30 mg/kg/day, po after 3 months; assay type: organism-based; parameters: route oral; conditions: in vivo; method in brief: as §4
# Mus musculus [16] = test: Induction of bone formation in SAMP6 mouse right femora assessed as trabecular bone volume percentage at 30 mg/kg/day, po measured after 3 months by bone histomorphometry; assay type: functional, Trabecula; method in brief: as §3
# Mus musculus [17] = test: Induction of bone mineral density in SAMP6 mouse assessed as whole body BMD at 30 mg/kg/day, po measured after 3 months; assay type: functional; method in brief: as §2
# Mus musculus [18] = test: Toxicity in SAMP6 mouse assessed as pathological changes in heart at 30 mg/kg/day, po after 3 months by histomorphology; assay type: organism-based; parameters: route oral; conditions: in vivo; method in brief: as §4
# Mus musculus [19] = test: Induction of BMP2 expression in SAMP6 mouse cartilage cells at 30 mg/kg/day, po after 3 months by immunohistochemical analysis; assay type: functional, organism-based; method in brief: as §5
# [20] = Toxicity in po dosed Kunming mouse assessed as mortality treated for 3 days measured after 17 days; assay type: organism-based; conditions: in vivo
# Method in brief: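 Male and female Kunming mice (18-21 g), six per group (three males, three females), were dosed orally at 500 or 700 (mg/kg)/day for 3 days. They were closely watched for deaths over the 3 dosing days and the following 14 days (17 days in total).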
# Mus musculus [21] = test: Toxicity in SAMP6 mouse assessed as pathological changes in kidney at 30 mg/kg/day, po after 3 months by histomorphology; assay type: organism-based; parameters: route oral; conditions: in vivo; method in brief: as §4
# Mus musculus [22] = test: Toxicity in SAMP6 mouse assessed as pathological changes in lung at 30 mg/kg/day, po after 3 months by histomorphology; assay type: organism-based; parameters: route oral; conditions: in vivo; method in brief: as §4
# Mus musculus [23] = test: Induction of bone formation in SAMP6 mouse right femora assessed as average osteoid width at 30 mg/kg/day, po measured after 3 months by bone histomorphometry; assay type: functional; method in brief: as §3
# Mus musculus [24] = test: Toxicity in SAMP6 mouse assessed as change in 24 hrs water consumption at 30 mg/kg/day, po after 3 months; assay type: organism-based; parameters: route oral; conditions: in vivo; method in brief: as §4
# Mus musculus [25] = test: Toxicity in SAMP6 mouse assessed as pathological changes in liver at 30 mg/kg/day, po after 3 months by histomorphology; assay type: organism-based; parameters: route oral; conditions: in vivo; method in brief: as §4
# Mus musculus [26] = test: Induction of bone mineral density in SAMP6 mouse assessed as left hind leg BMD at 30 mg/kg/day, po measured after 3 months; assay type: functional; method in brief: as §2
# Mus musculus [27] = test: Induction of bone formation in SAMP6 mouse right femora assessed as trabecular resorption surface percentage at 30 mg/kg/day, po measured after 3 months by bone histomorphometry; assay type: functional, Trabecula; method in brief: as §3
# Mus musculus [28] = test: Toxicity in SAMP6 mouse assessed as pathological changes in spleen at 30 mg/kg/day, po after 3 months by histomorphology; assay type: organism-based; parameters: route oral; conditions: in vivo; method in brief: as §4
# Mus musculus [29] = test: Induction of bone formation in SAMP6 mouse right femora assessed as trabecular formation surface percentage at 30 mg/kg/day, po measured after 3 months by bone histomorphometry; assay type: functional, Trabecula; method in brief: as §3
# Mus musculus [30] = test: Induction of BMP2 expression in SAMP6 mouse bone marrow stroma at 30 mg/kg/day, po after 3 months by immunohistochemical analysis; assay type: functional, organism-based; method in brief: as §5
# Mus musculus [31] = test: Induction of bone mineral density in SAMP6 mouse assessed as spine BMD at 30 mg/kg/day, po measured after 3 months; assay type: functional; method in brief: as §2
# Mus musculus [32] = test: Induction of bone mineral density in SAMP6 mouse assessed as whole body BMD at 30 mg/kg/day, po measured after 2 months
# Mus musculus [33] = test: Induction of BMP2 expression in SAMP6 mouse osteoblast at 10 mg/kg/day, po after 3 months by immunohistochemical analysis; assay type: functional, organism-based; method in brief: as §5
smiles,measurement,setting,value
COC(=O)c1ccc2sc(C(C)=O)cc2c1,Activity,[1],41.4%
CC[C@H](C)C(=O)O[C@H]1C[C@@H](C)C=C2C=C[C@H](C)[C@H](CC[C@@H]3C[C@@H](O)CC(=O)O3)[C@H]21 [LOVASTATIN],Activity,Mus musculus [2],Active
same,Activity,Mus musculus [3],6.22%
same,Activity,Mus musculus [4],0.095 g/cm2
same,Activity,Mus musculus [5],6.64%
same,Activity,Mus musculus [6],7.44%
same,Activity,Mus musculus [7],0.046 g/cm2
same,Activity,Mus musculus [8],6.59 µm
same,Activity,[9],20.9%
same,Activity,Mus musculus [10],0.07 g/cm2
same,Activity,Mus musculus [11],Active
O=C(/C=C/c1ccccc1Cl)c1cc2ccccc2s1,Activity,[1],2%
CCOC(=O)c1ccc2sc(C(=O)/C=C/c3ccc(OC)cc3)cc2c1,Activity,[1],1.7%
O=C(/C=C/c1ccccc1)c1cc2ccccc2o1,Activity,[1],24.4%
COc1ccc(/C=C/C(=O)c2cc3ccccc3s2)cc1,Activity,Mus musculus [12],Active
same,Activity,Mus musculus [13],Non-toxic
same,Activity,Mus musculus [14],Active
same,Activity,Mus musculus [15],Non-toxic
same,Activity,Mus musculus [16],8.94%
same,Activity,Mus musculus [17],0.07 g/cm2
same,Activity,Mus musculus [18],Non-toxic
same,Activity,Mus musculus [19],inactive
same,LD50 at 408 h,[20],> 500 mg/kg
same,Activity,Mus musculus [21],Non-toxic
same,Activity,Mus musculus [22],Non-toxic
same,Activity,Mus musculus [23],5.5 µm
same,Activity,Mus musculus [24],Non-toxic
same,Activity,Mus musculus [25],Non-toxic
same,Activity,Mus musculus [26],0.05 g/cm2
same,Activity,Mus musculus [27],6.29%
same,Activity,Mus musculus [28],Non-toxic
same,Activity,Mus musculus [29],6.54%
same,Activity,Mus musculus [30],Active
same,Activity,Mus musculus [31],0.089 g/cm2
same,Activity,Mus musculus [32],Active
same,Activity,Mus musculus [33],Active
same,Activity,[1],27.3%
O=C(/C=C/c1ccccc1Cl)c1cc2ccccc2o1,Activity,[1],1.8%
C[S+]([O-])CC(=O)c1cc2ccccc2o1 (stereo unspecified),Activity,[1],3.9%
CS(=O)(=O)CC(=O)c1cc2ccccc2s1,Activity,[1],5.1%
COc1cc2cc(C(=O)C[S+](C)[O-])sc2cc1OC (stereo unspecified),Activity,[1],13.5%
CCOC(=O)c1ccc2sc(C(=O)/C=C/c3ccccc3Cl)cc2c1,Activity,[1],24%
COc1cc2cc(C(C)=O)sc2cc1OC,Activity,[1],37.1%
CCOC(=O)c1cc2c(Cl)cccc2s1,Activity,[1],-0.6%
CS(=O)(=O)CC(=O)c1cc2cc3c(cc2s1)OCO3,Activity,[1],-9.3%
CCOC(=O)c1cc2cc(OC)c(OC)cc2s1,Activity,[1],49.9%
